# Source: ChEMBL document CHEMBL4138048, “Synthesis of substituted 2H-benzo[e]indazole-9-carboxylate as a potent antihyperglycemic agent that may act through IRS-1, Akt and GSK-3β pathways” (Medchemcomm, 2017)
# Activity calls are given as the source filed them. The rule behind the calls is not given here.
# Columns and labels:
# Mus musculus [1] = assay: Antihyperglycemic activity in db/db mouse assessed as reduction in triglyceride level at 3 mg/kg, po qd for 15 days; type: functional; design: scale not given: the % may be the effect or the level left
# How it was run: (§1)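 db/db mice given 3, 10 or 30 mg/kg orally once a day for 15 consecutive days, alongside vehicle controls. Serum triglyceride, total cholesterol, HDL-C and insulin measured, along with fasting blood glucose. Expressed as mean % change in 5 animals per group versus control.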
# Mus musculus [2] = assay: Antihyperglycemic activity in db/db mouse assessed as reduction in cholesterol level at 10 mg/kg, po qd for 15 days; type: functional; design: scale not given: the % may be the effect or the level left; how it was run: as §1
# Mus musculus [3] = assay: Antihyperglycemic activity in db/db mouse assessed as improvement on glucose tolerance by measuring blood glucose AUC level at 30 mg/kg, po qd for 15 days by oral glucose tolerance test; type: functional
# How it was run: (§2)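 db/db mice dosed orally once daily for 15 consecutive days at 3, 10 or 30 mg/kg, with vehicle controls and pioglitazone at 10 mg/kg. Oral glucose tolerance tests on day 10 and day 15. Overall improvement in glucose tolerance calculated against vehicle control. Mean % change in 5 animals per group.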
# Rattus norvegicus [4] = assay: Antihyperglycemic activity in albino Wistar rat assessed as inhibition of postprandial hyperglycemia at 100 mg/kg, po dosed 30 mins before sucrose load and measured 30 to 120 mins post sucrose injection by glucometry; type: functional
# How it was run: (§3)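 Normal albino rats given an oral sucrose load, with a single oral dose of 100 mg/kg b.wt. Blood glucose profile followed after the load, and glucose AUC taken over 0–2 h. Percent inhibition of the postprandial rise in blood glucose calculated against control. Mean % change in 5 animals per group.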
# Mus musculus [5] = assay: Antihyperglycemic activity in db/db mouse assessed as improvement on glucose tolerance by measuring blood glucose AUC level at 3 to 30 mg/kg, po qd for 10 days by oral glucose tolerance test; type: functional, organism-based; how it was run: as §2
# Mus musculus [6] = assay: Antihyperglycemic activity in db/db mouse assessed as increase in HDL-C level at 3 mg/kg, po qd for 15 days; type: functional; how it was run: as §1
# Mus musculus [7] = assay: Antihyperglycemic activity in db/db mouse assessed as reduction in fasting blood glucose level at 3 mg/kg, po qd for 15 days; type: functional; design: scale not given: the % may be the effect or the level left; how it was run: as §1
# L6 [8] = assay: Cytotoxicity in rat L6 cells assessed as reduction in cell viability at 1 to 50 uM by MTT assay; type: cell-based; conditions: l6, 50 µM
# Mus musculus [9] = assay: Antihyperglycemic activity in db/db mouse assessed as improvement on glucose tolerance by measuring blood glucose AUC level at 10 mg/kg, po qd for 15 days by oral glucose tolerance test; type: functional; how it was run: as §2
# Mus musculus [10] = assay: Antihyperglycemic activity in db/db mouse assessed as improvement on glucose tolerance by measuring blood glucose AUC level at 10 mg/kg, po qd for 10 days by oral glucose tolerance test; type: functional; how it was run: as §2
# L6 [11] = assay: Stimulation of [3H]2-deoxyglucose uptake in rat L6 cells at 10 uM incubated for 16 hrs by scintillation counting method; type: functional, cell-based
# How it was run: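 L6 myotubes incubated with the compound […]; insulin at 100 nM for 20 min served as the positive control. Uptake of ³H-2-deoxyglucose measured and expressed as fold stimulation relative to the control condition.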
# Mus musculus [12] = assay: Antihyperglycemic activity in db/db mouse assessed as reduction in serum insulin level at 3 to 30 mg/kg, po qd for 15 days; type: functional, organism-based; how it was run: as §1
# HepG2 = assay: Inhibition of glucagon-mediated glucose release in human HepG2 cells at 10 uM incubated for 24 hrs by Amplex red glucose/glucose oxidase assay; type: functional, cell-based
# Mus musculus [13] = assay: Antihyperglycemic activity in db/db mouse assessed as increase in HDL-C level at 30 mg/kg, po qd for 15 days; type: functional; how it was run: as §1
# Rattus norvegicus [14] = assay: Antihyperglycemic activity in Sprague-Dawley rat model of STZ-induced diabetes assessed as improvement on glucose tolerance at 100 mg/kg, po dosed 30 mins before sucrose load and measured after 5 hrs post sucrose load by glucometry; type: functional
# How it was run: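 Sucrose-challenged streptozotocin-induced diabetic rats, single oral dose of 100 mg/kg b.wt. Blood glucose profile followed after sucrose load, and glucose AUC taken over 0–24 h. Percent improvement in glucose tolerance calculated at 5 h post sucrose load. Values are mean % change in 5 animals per group, compared with control.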
# Mus musculus [15] = assay: Antihyperglycemic activity in db/db mouse assessed as reduction in blood glucose level at 3 to 30 mg/kg, po qd for 15 days by oral glucose tolerance test; type: functional, organism-based
# How it was run: (§4)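 Type 2 diabetic db/db mice dosed orally once a day for 15 days at 3, 10 or 30 mg/kg, with pioglitazone at 10 mg/kg as standard. Blood glucose measured daily and profile compared with vehicle-treated animals. Mean % change in 5 animals per group.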
# [16] = biological target: T1, Tyrosine-protein phosphatase non-receptor type 1 (Rattus norvegicus) (UniProt P20417); assay: Inhibition of PTP1B in rat L6 cells assessed as increase in insulin-stimulated GSK3beta Ser9 phosphorylation at 10 to 25 uM pre-incubated for 16 hrs before insulin stimulation for 10 mins by Western blot method; type: cell-based
# T1 sequence (whole entry): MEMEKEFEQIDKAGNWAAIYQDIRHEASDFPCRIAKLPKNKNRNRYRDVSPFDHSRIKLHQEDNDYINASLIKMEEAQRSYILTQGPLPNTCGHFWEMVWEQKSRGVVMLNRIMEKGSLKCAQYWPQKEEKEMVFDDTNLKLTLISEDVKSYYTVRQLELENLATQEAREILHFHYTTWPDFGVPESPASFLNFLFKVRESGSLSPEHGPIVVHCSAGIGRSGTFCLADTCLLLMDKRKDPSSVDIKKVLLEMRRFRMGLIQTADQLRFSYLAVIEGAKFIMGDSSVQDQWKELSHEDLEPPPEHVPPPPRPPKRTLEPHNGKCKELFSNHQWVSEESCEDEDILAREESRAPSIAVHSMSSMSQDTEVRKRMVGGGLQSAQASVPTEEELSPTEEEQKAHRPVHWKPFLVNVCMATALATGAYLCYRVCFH
# How it was run: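 L6 myotubes treated for 16 h with the compound at the indicated concentrations, then stimulated with insulin (100 nM) for 10 min. Cells lysed and analysed by western blot. Densitometry of p-IRS-1, p-AKT and p-GSK, each relative to its total form. Compared with control and with insulin-treated control.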
# Mus musculus [17] = assay: Antihyperglycemic activity in db/db mouse assessed as reduction in fasting blood glucose level at 3 to 30 mg/kg, po qd for 15 days; type: functional, organism-based; how it was run: as §1
# Mus musculus [18] = assay: Antihyperglycemic activity in db/db mouse assessed as reduction in insulin level at 3 mg/kg, po qd for 15 days; type: functional; design: scale not given: the % may be the effect or the level left; how it was run: as §1
# Rattus norvegicus [19] = assay: Antihyperglycemic activity in albino Wistar rat assessed as reduction in blodd glucose level at 100 mg/kg, po dosed 30 mins before sucrose load and measured 30 to 120 mins post sucrose injection by glucometry; type: functional, organism-based; how it was run: as §3
# Mus musculus [20] = assay: Antihyperglycemic activity in db/db mouse assessed as reduction in blood glucose level at 30 mg/kg, po qd and measured on day 7 by oral glucose tolerance test; type: functional, organism-based; how it was run: as §4
# [21] = biological target: T2, Tyrosine-protein phosphatase non-receptor type 1 (Homo sapiens) (UniProt P18031); assay: Inhibition of human recombinant PTP1B using IR5 insulin receptor-beta (1142 to 1153 residues, pY1146) substrate BY Malachite green dye based assay
# T2 sequence (whole entry): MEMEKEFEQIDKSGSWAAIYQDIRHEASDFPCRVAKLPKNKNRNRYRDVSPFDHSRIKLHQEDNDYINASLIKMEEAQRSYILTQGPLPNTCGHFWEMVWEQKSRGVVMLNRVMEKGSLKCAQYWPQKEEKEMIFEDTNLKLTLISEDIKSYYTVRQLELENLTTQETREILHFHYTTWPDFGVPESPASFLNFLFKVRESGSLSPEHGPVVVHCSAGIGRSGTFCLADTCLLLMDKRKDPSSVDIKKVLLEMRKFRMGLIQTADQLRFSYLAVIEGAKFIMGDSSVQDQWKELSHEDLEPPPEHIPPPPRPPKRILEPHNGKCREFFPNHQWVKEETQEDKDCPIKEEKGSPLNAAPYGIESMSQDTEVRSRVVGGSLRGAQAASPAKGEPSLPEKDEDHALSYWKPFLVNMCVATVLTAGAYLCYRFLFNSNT
compound,measurement,setting,value
COC(=O)c1c(SC)cc(-c2ccc(C)cc2)c2c1-c1cn(-c3ccccc3)nc1CC2,Activity,Mus musculus [1],8.98%
same,Activity,Mus musculus [2],15.3%
same,Activity,Mus musculus [3],31.6%
same,inhibition in vivo at 100 mg/kg,Rattus norvegicus [4],35.8%
same,Activity,Mus musculus [5],Dose-dependent effect
same,Activity,Mus musculus [6],6.27%
same,Activity,Mus musculus [7],10.1%
same,Activity,L6 [8],Non-Toxic
same,Activity,Mus musculus [9],20.1%
same,Activity,Mus musculus [10],13.9%
same,Activity,L6 [11],Active
same,Activity,Mus musculus [12],Dose-dependent effect
same,inhibition,HepG2,Active
same,Activity,Mus musculus [13],20.5%
same,Activity,Rattus norvegicus [14],23.1%
same,Activity,Mus musculus [15],Dose-dependent effect
same,inhibition,[16],Active
same,Activity,Mus musculus [17],Dose-dependent effect
same,Activity,Mus musculus [18],6.57%
same,Activity,Rattus norvegicus [19],Active
same,Activity,Mus musculus [20],Active
same,inhibition,[21],Dose-dependent effect
